An excerpt weighted towards active compounds, which were near 2.8% of everything screened.
SIRT5 inh: SIRT5 desuccinylase inhibitors, primary screen, biochemical, fluorescence imaging, single point, set 5; Purified SirT5, succinyl-peptide AMC, trypsin-coupled fluorescence; inhibition, % at 15 µM; hit rate 1.1% among 330,000; AID 652115, 2013; NAD-dependent protein deacylase sirtuin-5, mitochondrial (Homo sapiens), Q9NXA8; in the data active = inhibition above about 15%; inconclusive = no clear call, values can overlap the other calls
DENV2 CPE: inhibitors of DENV2 cytopathic effect, primary screen, cell-based, plate reader, single concentration; DENV2-infected cells, cytopathic effect rescue; CPE inhibition, % at 9.99 µM; hit rate 1.7% among 350,000; AID 651640, 2012; in the data active = CPE inhibition above about 20%, passing the limit was not always enough; inconclusive = no clear call, values can overlap the other calls; tested in BHK-21 cells;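 note: 0% = median of neutral control wells and 100% = median of positive control wells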
E-selectin induc: E-selectin induction in HUVECs, primary screen, imaging, HUVEC, immunofluorescence imaging, single point | P16581 | normalized: neutral wells 0, TNF-alpha wells 100 | activation, % at 7.58 µM | hit rate 0.37% among 260,000;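 active = mean E-selectin-positive cell signal at least 10% of the positive control, reached in at least 60% of replicates, without over 20% cell loss; inconclusive = no rule given, readout overlaps actives, possibly toxicity-flagged; inactive = the rest, including those meeting only one limit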
Target sequence (P16581 whole entry, looked up): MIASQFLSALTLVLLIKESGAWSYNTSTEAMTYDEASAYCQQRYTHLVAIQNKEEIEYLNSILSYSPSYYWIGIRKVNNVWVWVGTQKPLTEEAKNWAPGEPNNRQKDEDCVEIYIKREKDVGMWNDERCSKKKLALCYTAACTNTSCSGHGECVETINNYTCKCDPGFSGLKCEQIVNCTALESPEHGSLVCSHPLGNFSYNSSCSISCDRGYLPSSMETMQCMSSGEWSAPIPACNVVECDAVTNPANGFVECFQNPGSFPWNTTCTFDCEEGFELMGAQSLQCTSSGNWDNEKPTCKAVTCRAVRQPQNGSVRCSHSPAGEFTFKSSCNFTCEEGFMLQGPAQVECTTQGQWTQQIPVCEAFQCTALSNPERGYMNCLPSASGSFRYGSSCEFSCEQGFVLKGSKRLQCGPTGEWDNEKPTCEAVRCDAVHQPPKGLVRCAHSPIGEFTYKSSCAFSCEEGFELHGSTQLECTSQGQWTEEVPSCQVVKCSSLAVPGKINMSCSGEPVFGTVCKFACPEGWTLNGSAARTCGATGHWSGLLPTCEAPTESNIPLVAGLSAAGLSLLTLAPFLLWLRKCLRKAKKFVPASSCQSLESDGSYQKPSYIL
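Assay system: HUVEC, human umbilical vein endothelial cells / Amount: 3,000 HUVEC/well / Controls: TNF-alpha positive control, DMSO neutral control / Compound dosing: single concentration / Medium: EGM-2 over gelatin coat / Evaluation: percent E-selectin-positive cells / Signal: immunofluorescence imaging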
* marks the source's active call; other numbers are inactive results; u = inconclusive; x = no result given.

SMILES	SIRT5 inh	DENV2 CPE	E-selectin induc
C[C@@H]1CN([C@H](C)CO)S(=O)(=O)c2ccc(C#Cc3cccnc3)cc2O[C@H]1CN(C)C(=O)CN(C)C	3	5	0
COCC(=O)N1[C@H](CO)[C@H](c2ccccc2)[C@@H]1CNC(=O)c1ccccn1	15*	-4	0
COC(=O)C1=C(C)N(Cc2ccccc2)C(=O)N[C@H]1c1ccc(Br)cc1	-3	-7	0
CCOc1cc(C=NN2CCCCCC2)ccc1O	31*	-8	0
C[C@H]1CN([C@@H](C)CO)S(=O)(=O)c2ccc(C#Cc3ccc(F)cc3)cc2O[C@H]1CN(C)S(=O)(=O)c1ccc(F)cc1	29*	2	0
O=C(C[C@@H]1C=C[C@H](NC(=O)Cc2ccccn2)[C@@H](CO)O1)NCCCN1CCOCC1	2	-4	0
O=C(c1cncc(Br)c1)N1CCN(S(=O)(=O)c2ccccc2C(F)(F)F)CC1	0	4	33*
O=C(Cc1cccc(NC(=O)C2CCCN(C(=O)C3CC3)C2)c1)Nc1ccc(C(=O)N2CCOCC2)cc1 (centres undefined)	1	-5	0
Cc1ccccc1C1=C/C(=C(\SS/C(C(=O)c2ccc(OCC(=O)O)c(Cl)c2Cl)=C2\C=C(c3ccccc3C)SS2)C(=O)c2ccc(OCC(=O)O)c(Cl)c2Cl)SS1	69*	0	-4
C[C@@H]1CN([C@@H](C)CO)C(=O)Cc2cc(NC(=O)c3ccncc3)ccc2O[C@H]1CN(C)Cc1ccc(Oc2ccccc2)cc1	12	2	313*
N#C[C@@H]1[C@H](c2ccc(C#Cc3ccccc3F)cc2)[C@@H](CO)N1C(=O)C1CCC1	7	-8	0
Cn1nc(C(=O)NNC(=O)c2ccccc2Br)c2ccccc2c1=O	2	6	237*
O=C(NC1CCCCC1)N1CC(=O)N2[C@H](C1)[C@@H](c1ccc(-c3cccc(F)c3)cc1)[C@@H]2CO	4	0	0
COCC(=O)Nc1ccc2c(c1)C(=O)N(C)C[C@@H](OC)[C@H](C)CN(Cc1ccccn1)[C@H](C)CO2	23*	11	0
C[C@@H]1CN([C@@H](C)CO)C(=O)c2cc(NS(=O)(=O)c3ccccc3)ccc2O[C@@H](C)CCCCO[C@@H]1CN(C)C(=O)Nc1ccccc1	-4	-14	x
Cc1ccc(S(=O)(=O)Nc2ccc3c(c2)C(=O)N([C@@H](C)CO)C[C@H](C)[C@H](CN(C)S(=O)(=O)c2ccccc2)OCCCC[C@@H](C)O3)cc1	24*	-1	0
Cc1cccc(C)c1OCC(O)CN1CCN(c2ccccn2)CC1 (centres undefined)	-2	x	4
COC(=O)C[C@H]1C[C@@H]2c3cc(NC(=O)c4cccnc4)ccc3O[C@@H]2[C@H](CO)O1	-1	-3	0
C[C@@H]1CCCCO[C@H](CN(C)S(=O)(=O)c2cccs2)[C@H](C)CN([C@@H](C)CO)C(=O)c2cc(NS(=O)(=O)c3cn(C)cn3)ccc2O1	10	-5	x
C[C@H]1CCCCO[C@H](CN(C)S(=O)(=O)c2cn(C)cn2)[C@@H](C)CN([C@@H](C)CO)C(=O)c2cc(NS(=O)(=O)c3ccc(Cl)cc3)ccc2O1	2	2	x
O=C(C[C@@H]1C=C[C@H](NC(=O)C2CC2)[C@@H](CO)O1)Nc1nccs1	-3	3	0
CC1(C(=O)NCc2cccs2)Cc2c(-c3cccc(C(F)(F)F)c3)ccnc2O1 (centres undefined)	1	27*	0
C[C@H](CO)N1C[C@H](C)[C@@H](CN(C)C(=O)Oc2ccccc2)OCc2ccccc2-c2ccccc2C1=O	-2	-2	0
CN1C(=O)c2cc(NC(=O)c3ccc(C(F)(F)F)cc3)ccc2OC[C@H]2O[C@@H](CC(=O)NC3Cc4ccccc4C3)CC[C@H]21	9	-3	0
C[C@H]1CN([C@@H](C)CO)S(=O)(=O)c2ccc(C3=CCCC3)cc2O[C@@H]1CN(C)C(=O)Cc1ccncc1	4	31*	0
SMILES	SIRT5 inh	DENV2 CPE	E-selectin induc
COc1ccccc1-c1ccc2c(c1)O[C@@H](CN(C)Cc1ccc3c(c1)OCO3)[C@@H](C)CN([C@H](C)CO)S2(=O)=O	17*	-5	x
C[C@@H]1CN([C@H](C)CO)C(=O)c2cc(NC(=O)CCC(F)(F)F)ccc2O[C@H]1CN(C)Cc1ccc(C(=O)Nc2ccccc2N)cc1	x	20*	-3
OC(CNc1nc(C(F)(F)F)nc2ccccc12)c1ccccc1 (centres undefined)	-1	-3	0
CO[C@H](CN(C)C(=O)c1ccc2c(c1)OCO2)[C@H](C)CN([C@H](C)CO)S(=O)(=O)c1ccccc1	27*	4	0
C[C@H]1CN([C@@H](C)CO)C(=O)c2cc(NS(=O)(=O)c3ccc(F)cc3)ccc2O[C@H]1CN(C)C(=O)Nc1ccccc1	-1	27*	0
C[C@H]1CN([C@@H](C)CO)C(=O)Cc2cc(NC(=O)NC3CCCCC3)ccc2O[C@@H]1CN(C)Cc1ccc(Cl)c(Cl)c1	2	19	u
O=C(Cc1ccccc1)N1C[C@@H]2[C@H](c3ccccc31)[C@@H](CO)N2C(=O)Cc1ccccc1	4	-2	0
O=C(C1CCCCC1)N1CC2(C1)[C@@H](c1ccccc1)[C@@H](CO)N2Cc1ccccc1F	-2	32*	0
COc1ccc(NS(=O)(=O)c2cc(NC(=O)c3ccccn3)ccc2OC)cc1Br	-4	10	0
CCc1cc(Cn2nc(-c3ccccc3)cc2C(=O)NCCOC)on1	0	17	0
CCCNC(=O)C[C@H]1C[C@H]2c3cc(NC(=O)Nc4ccccc4)ccc3O[C@H]2[C@@H](CO)O1	x	6	0
Nc1ccc(C(=O)O)cc1[N+](=O)[O-]	2	6	1
COc1ccc(-c2cnc3c(c2)C(=O)N([C@@H](C)CO)C[C@@H](C)[C@H](CN(C)C(=O)C2CCC2)O3)cc1	-1	-8	0
CCCN(C)C[C@H]1Oc2cc(C#CCC(C)C)ccc2S(=O)(=O)N([C@@H](C)CO)C[C@H]1C	0	-4	0
COc1ccccc1CN1C[C@@H](C)[C@H](OC)CN(C)C(=O)c2cc(NC(=O)Nc3ccccc3OC)ccc2OC[C@H]1C	-3	-1	0
NC(=O)C1CCN(c2oc(/C=C/c3ccc(F)cc3)nc2S(=O)(=O)c2ccccc2)CC1	-2	u	3
Cc1ccc(S(=O)(=O)N2CCOCC2)cc1NC(=O)CN(C)CC(=O)Nc1cccc(F)c1	x	83*	0
O=C(CNC(=O)c1ccc(Cl)cc1)N/N=C/C=C/c1ccccc1	-8	-4	-1
COc1ccc(NC(=O)Nc2ccc3c(c2)C(=O)N([C@H](C)CO)C[C@H](C)[C@H](CN(C)C(=O)Nc2ccccc2)OCCCC[C@H](C)O3)cc1	11	-7	x
C[C@@H]1CN([C@@H](C)CO)S(=O)(=O)c2ccc(C3=CCCCC3)cc2O[C@@H]1CN(C)C(=O)Cc1ccncc1	1	17	0
COc1ccc(NC(=O)Nc2ccc3c(c2)C(=O)N([C@@H](C)CO)C[C@@H](C)[C@@H](CN(C)C(=O)NC2CCCCC2)O3)cc1	-2	7	0
CCC(=O)Nc1ccc2c(c1)C(=O)N(C)[C@H]1CC[C@H](CC(=O)NCc3ccccc3Cl)O[C@@H]1CO2	0	-8	0
